Laboratory results as given in ChEMBL document CHEMBL4251639, “Identification of novel 2-benzoxazolinone derivatives with specific inhibitory activity against the HIV-1 nucleocapsid protein” (Eur J Med Chem, 2018).
pIC50: −log10 of the molar value. The source made the active and inactive calls. The rule behind the calls is not given here.

Assays:
[1] = (§1) Inhibition of HIV-1 nucleocapsid protein (12 to 55 residues) assessed a sreduction in TAR29/cTAR29 duplex formation preincubated for 15 mins followed by TAR29/cTAR29 addition and measured after 15 mins by nucleocapsid annealing mediated electrophoresis assay; set-up: species or system Human immunodeficiency virus 1; settings: for pIC50: read-out: IC50
How it was run: (§2)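 TAR29 and cTAR29 hairpins folded separately (95°C 5 min, slow cooling) in Tris 25 mM, NaCl 30 mM, Mg(ClO4)2 0.2 mM, pH 7.5. NC(12–55, LAI strain; final 8 μM) preincubated with compound (DMSO ≤2%) 15 min at room temperature. Then 1 μM each hairpin added, 15 min at room temperature. Stopped with SDS/EDTA loading buffer; duplex resolved on native 12% PAGE. IC50 from Hill fit, triplicates.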

[2] = tested on: Human immunodeficiency virus 1; assay: Binding affinity to HIV-1 nucleocapsid protein (1 to 55 residues) at 5 uM incubated for 30 mins by ESI-MS method
[3] = tested on: Human immunodeficiency virus 1; assay: as §1; how it was run: as §2
[4] = Inhibition of HIV-1 nucleocapsid protein (11 to 55 residues) chaperone activity assessed as reduction in nucleocapsid-induced Alexa488-labeled TAR55AD nucleic acid destabilization using Dabcyl as quencher by spectrofluorimetry based nucleic acid destabilization assay; set-up: species or system Human immunodeficiency virus 1
How it was run: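 Preformed complex of 100 nM cTAR55 (5'-Alexa488, 3'-Dabcyl) and 1000 nM NC(11–55, MAL strain, Zn-loaded) in Tris 25 mM, NaCl 30 mM, MgCl2 0.2 mM, pH 7.5. Compound titrated in (25–500 μM); emission spectra taken at 480 nm excitation, 20°C. Inhibition calculated relative to cTAR alone and cTAR+NC, corrected for dilution and compound fluorescence. IC50 from Hill dose-response fit, triplicates.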

[5] = tested on: Human immunodeficiency virus 1; assay: Inhibition of HIV-1 nucleocapsid protein (11 to 55 residues) assessed as reduction in dTAR55/cTAR55AD nucleic acid annealing at 200 uM by Alexa488 dye-based fluorimetric analysis
How it was run: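 Pseudo-first-order annealing: 10 nM cTAR55 (5'-Alexa488, 3'-Dabcyl) and 100 nM dTAR55, each premixed with 8-fold NC(11–55, MAL strain, Zn-loaded). Buffer was Tris 25 mM, NaCl 30 mM, MgCl2 0.2 mM, pH 7.5, with 1% DMSO. Compound added to the dTAR55/NC mix. Fluorescence read at 480/519 nm, 20°C; rate constant from mono-exponential fit.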

[6] = tested on: Human immunodeficiency virus 1; assay: Antiviral activity against HIV1 NL4-3 infected in human TZM-bl cells measured after 2 days by luciferase reporter gene based monocycle infection assay; format: functional, organism-based; settings: Human immunodeficiency virus 1, NL4-3, TZM-bl, 48 h
How it was run: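 TZM-bl cells (30,000/well) were infected with an NL4-3 stock in the presence of serial five-fold compound dilutions from 5 nM to 400 μM. Plates were held at 37°C, 5% CO2, for two days. Cells were then lysed and luciferase was read as RLU. IC50 was fitted from per-well RLU with a 95% confidence interval.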

[7] = tested on: Human immunodeficiency virus 1; assay: Antiviral activity against HIV1 NL4-3 infected in human MT2 cells incubated for 72 hrs followed by reinfection in human TZM-bl cells measured after 48 hrs by luciferase reporter gene based bicycle infection assay; format: functional, organism-based; settings: Human immunodeficiency virus 1, NL4-3
How it was run: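 This is a two-cycle format. MT-2 cells (50,000/well) were infected with NL4-3 alongside five-fold compound dilutions (5 nM–400 μM) and kept 72 h at 37°C, 5% CO2. Supernatant carrying first-round virus then infected TZM-bl cells (30,000/well) for 48 h under the same conditions. Luciferase RLU gave the IC50 with a 95% confidence interval.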

TZM = assay: Cytotoxicity against human TZM-bl cells after 48 hrs by CellTiter-Glo reagent-based assay; format: cell-based
How it was run: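 Viability was measured by CellTiter-Glo ATP luminescence. TZM-bl cells (15,000/well) were incubated 48 h at 37°C, 5% CO2, with serial two-fold compound dilutions from 3.1 to 400 μM. Medium was then replaced by reagent, shaken 10 min, and luminescence read. TD50 was derived from RLU normalised to untreated cells (100% viability), with a 95% confidence interval.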

[8] = Selectivity index, ratio of IC50 for human TZM-bl cells to IC50 for HIV1 NL4-3 infected in human TZM-bl cells; format: toxicity, cell-based; settings: uninfected versus infected with HIV1 NL4-3, read-out: Ratio IC50
How it was run: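 Selectivity index from TD50 in TZM-bl cells and IC50 from the MonoCycle assay. […] MonoCycle IC50: 30,000 TZM-bl cells/well infected with NL4-3 with five-fold dilutions 5 nM–400 μM; luciferase RLU read after two days.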

[9] = Selectivity index, ratio of IC50 for human MT2 cells to IC50 for HIV1 NL4-3 infected in human MT2 cells; format: toxicity, cell-based; settings: uninfected versus infected with HIV1 NL4-3, read-out: Ratio IC50
How it was run: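 Selectivity index from TD50 in MT-2 cells and IC50 from the BiCycle assay. […] BiCycle IC50: MT-2 cells infected with NL4-3 with compound for 72 h; supernatant then transferred to TZM-bl cells, luciferase read after 48 h.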

MT2 = assay: Cytotoxicity against human MT2 cells after 72 hrs by CellTiter-Glo reagent-based assay; settings: MT2, 72 h
[10] = tested on: Human immunodeficiency virus 1; assay: Binding affinity to HIV-1 nucleocapsid protein (1 to 55 residues) assessed as fractional protein occupancy ratio at 5 uM incubated for 30 mins by ESI-MS method

Cc1cc2[nH]c(=O)oc2cc1S(=O)(=O)NN1CCc2c(nc[nH]c2=O)C1
pIC50 [1]: 3.77
Activity [2]: Active

O=C(O)c1ccc2c(c1)CCN2S(=O)(=O)c1ccc2[nH]c(=O)oc2c1
pIC50 [1]: 3.79
Activity [2]: Active

N=C(N)NS(=O)(=O)c1ccc2[nH]c(=O)oc2c1
pIC50 [1]: 3.69

O=c1[nH]c2ccc(S(=O)(=O)Nc3ccc(S(=O)(=O)NCC(F)(F)F)cc3)cc2o1
IC50 [1]: Not Active

Cc1cc(CCCNc2nnnn2-c2ccccc2)n[nH]1
inhibition [3]: inactive

c1ccc(-c2ccnc3[nH]ccc23)c(OCCn2ccnc2)c1
inhibition [3]: inactive

NC(=O)c1ccn(COc2ccccc2F)n1
inhibition [3]: inactive

O=C(O)C1CCN(c2ncnc3nc[nH]c23)CC1
inhibition [3]: inactive

O=C1CN(C(=O)Cc2n[nH]c(=O)c3ccccc23)CCN1
inhibition [3]: inactive

N#Cc1ccc(CSc2nc3[nH]ncc3c(=O)[nH]2)cc1
inhibition [3]: inactive

Nc1cccc(C(=O)NCCCC(=O)O)c1
inhibition [3]: inactive

N#Cc1cnc(SCc2cccc(C(N)=O)c2)nc1N
inhibition [3]: inactive

CC(=O)c1sc(NS(=O)(=O)c2ccc3[nH]c(=O)[nH]c3c2)nc1C
IC50 [1]: Not Active

COc1ccc(C(C)(C)C)cc1NS(=O)(=O)c1ccc2[nH]c(=O)[nH]c2c1
IC50 [1]: Not Active

Cc1ccc(NC(=O)CCn2c(=O)[nH]c3cc(S(=O)(=O)N4CCCC4)ccc32)cc1
IC50 [1]: Not Active

COc1cccc(-n2c(CCn3cccn3)n[nH]c2=O)c1
inhibition [3]: inactive

O=C1N=NC(=S)N1c1ccc(Cl)c(Cl)c1
inhibition [3]: Active

O=C(O)CNS(=O)(=O)c1ccc2[nH]c(=O)oc2c1
IC50 [1]: Not Active

O=c1[nH]c2ccc(S(=O)(=O)Nc3cc(-c4ccccc4)no3)cc2[nH]1
IC50 [1]: Not Active

CS(=O)(=O)N1CCc2cc(NS(=O)(=O)c3ccc4[nH]c(=O)oc4c3)ccc21
IC50 [1]: Not Active

O=c1[nH]c2cc(S(=O)(=O)Nc3ccc4[nH]ncc4c3)ccc2o1
pIC50 [1]: 4.70
pIC50 [4]: 3.68
inhibition [5]: 40%
pIC50 [6]: 4.51
pIC50 [7]: 4.44
TD50 (TZM): 155 µM
selectivity ratio [8]: 5.1
selectivity ratio [9]: 3.8
pIC50 (MT2): 3.85
Activity [2]: Active
Ratio [10]: 0.16

O=c1[nH]c2ccc(S(=O)(=O)O)cc2[nH]1
IC50 [1]: Not Active

N=C(N)c1ccc(N2CCCCC2)cc1
inhibition [3]: inactive

O=c1cc(Cc2nnc(S)n2-c2ccc(Cl)cc2)[nH]c(=O)[nH]1
inhibition [3]: Active

O=C(O)CCC1NC(=O)N(Cc2ccccc2)C1=O (configuration not stated)
inhibition [3]: inactive

COc1cccc(CNn2cnnc2S)c1OCc1ccccc1
inhibition [3]: inactive

CSCCC(NS(=O)(=O)c1ccc2[nH]c(=O)oc2c1)C(=O)O (configuration not stated)
IC50 [1]: Not Active

Cc1ccc(-c2nn(CCC(=O)O)cc2/C=C2\SC(=N)NC2=O)cc1
inhibition [3]: inactive

CC(CCc1ccccc1)NC(=O)c1ccc[nH]c1=O (configuration not stated)
inhibition [3]: inactive

Cc1nc(CN(C)S(=O)(=O)c2cc3[nH]c(=O)[nH]c3cc2Br)no1
IC50 [1]: Not Active

O=C(O)c1ccc(NS(=O)(=O)c2ccc3[nH]c(=O)[nH]c3c2)cc1O
IC50 [1]: Not Active

Cc1cc(C)n(CCOC(=O)c2ccc(N3CCNC3=O)cc2)n1
inhibition [3]: inactive

Cc1cc(COc2ccc(Cl)cc2C(N)=O)no1
inhibition [3]: inactive

COc1ccccc1-c1nccn1CCc1n[nH]c(=O)[nH]1
inhibition [3]: inactive

COc1ccc(O)c(C(=O)c2cnc3[nH]c(=O)[nH]c(=O)c3c2)c1
inhibition [3]: inactive

O=C(COc1cccc(Cl)c1Cl)N1CCNC1=O
inhibition [3]: inactive

Cc1ccc(NS(=O)(=O)c2ccc3oc(=O)[nH]c3c2)c(C)c1
Activity [2]: Active
Ratio [10]: 0.06

O=C(Cn1[nH]cc2c(=O)ncnc1-2)NC1(c2ccccc2)CCC1
inhibition [3]: inactive

O=c1[nH]c2ccc(S(=O)(=O)Nc3cc(C(F)(F)F)ccc3Cl)cc2o1
pIC50 [1]: 3.75
Activity [2]: Active

Cc1nc2c(c(=O)[nH]1)CCN(S(=O)(=O)c1cccc3nsnc13)C2
inhibition [3]: inactive

O=c1[nH]c2ccc(S(=O)(=O)Nn3cnnc3)cc2o1
IC50 [1]: Not Active

O=C(CCC1NC(=O)c2ccccc21)Nc1nc[nH]n1 (configuration not stated)
inhibition [3]: inactive

COc1ccc2[nH]c(C(N)=O)cc2c1
inhibition [3]: inactive

Cc1nc[nH]c1-c1nccn1CCCc1ccccc1
inhibition [3]: inactive

NC(=O)c1ccc(CNC(=O)Cn2ccc(=O)[nH]c2=O)cc1
inhibition [3]: inactive

O=C(CO)N1CCCC(c2[nH]ncc2Cc2ccccc2)C1 (configuration not stated)
inhibition [3]: inactive

COc1ccccc1NC(=O)CCNS(=O)(=O)c1ccc2nc(O)oc2c1
IC50 [1]: Not Active

O=C(CSc1ccccn1)c1ccc(O)c(O)c1
inhibition [3]: inactive
